Data on ten compounds can be found in ChEMBL document CHEMBL2069191, “Antitrypanosomal and antioxidant properties of 4-hydroxycoumarins derivatives” (2012).

The source made the active and inactive calls. The calls are words filed in the database; no cut-off is given here.

Common to all, as to format: functional
One assay relates to Trypanosoma cruzi. Nature of the assay: Antitrypanosomal activity against trypomastigote stage of Trypanosoma cruzi Dm28c at 10 umol/L after 24 hrs by MTT assay. Summed up: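 Parasites at 10⁷ per mL exposed to compound in DMSO ([…] final as printed, DMSO below 0.1% v/v) for 24 h at 37 °C. Nifurtimox served as positive control. Colorimetric read-out of viable parasites by absorbance at 570 nm.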
In general terms: Formazan colour is commonly taken as a measure of viable cells.

Assay [1] can be described thus: Antioxidant activity against APPH radical assessed as trolox equivalent incubated for 15 mins prior to APPH addition measured every 1 min by 120 mins by fluorescein-based ORAC method. Summed up: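 Peroxyl-radical scavenging by ORAC-FL. Fluorescein (40 nM final) and compound in methanol (0.3–2 M range, as printed) in 75 mM sodium phosphate buffer pH 7.4. Preincubated 15 min at 37 °C, then AAPH (18 mM final) added. Fluorescence read at ex 485/em 528 nm every 1 min for 120 min. Area under the decay curve calculated, expressed relative to trolox. Means SD.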

Assay [2] can be described thus: Antioxidant activity assessed as inhibition of hydroxyl radical production at 1 mM after 5 mins by ESR spectrophotometry. In a few lines: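 Hydroxyl radical generated in N,N-dimethylformamide with NaOH (3 mM final), DMPO spin trap (30 mM final) and 30% hydrogen peroxide. Compounds at 1 mM final. EPR spectrum recorded after 5 min of reaction, with % scavenging derived from it.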

Consider `O=c1oc2ccc(Cl)cc2c(O)c1-c1cccc(O)c1`, for which the outcome in the assay on Trypanosoma cruzi was inactive. In addition, the Activity in assay [1] came to 7.7 equiv. The inhibition in assay [2] was 100%.

Take `O=c1oc2ccccc2c(O)c1-c1cccc(O)c1`: the values for the Activity (in the assay with Trypanosoma cruzi; in assay [1]) were 3.9% and 4.9 equiv, respectively. In assay [2], the inhibition came out at 40.2%.

For the compound `O=c1oc2ccccc2c(O)c1-c1ccc(Cl)cc1`, the Activity was 30.7% in the assay on Trypanosoma cruzi and 3.9 equiv in assay [1]. In addition, the inhibition in assay [2] came to 31.3%.

As to `CC1CS(=O)(=O)CCN1/N=C/c1ccc([N+](=O)[O-])o1` (centres undefined) [NIFURTIMOX], in the assay with Trypanosoma cruzi, the Activity was found to be 52.5%.

With `Oc1cc(O)c2c(c1)OC(c1ccc(O)c(O)c1)C(O)C2` (centres undefined), in assay [1], the Activity is 6.76 equiv.

`O=c1oc2ccccc2c(O)c1-c1ccccc1`: the Activity in the assay with Trypanosoma cruzi is 21.1%; in assay [1] it was 4.4 equiv. The inhibition in assay [2] was determined as 45.1%.

Regarding `O=c1cc(O)c2ccccc2o1`, the result in the assay on Trypanosoma cruzi was inactive. Also, the Activity in assay [1] amounted to 4.2 equiv. In addition, the inhibition in assay [2] is 61.9%.

As to `COc1ccc(-c2c(O)c3ccccc3oc2=O)cc1`, the Activity worked out at 1.6% in the assay with Trypanosoma cruzi and 5.7 equiv in assay [1]. In assay [2], the inhibition came out at 46.3%.

In the case of `O=c1c(O)c(-c2ccc(O)c(O)c2)oc2cc(O)cc(O)c12`, in assay [1], the Activity was determined as 7.28 equiv.

For `Cc1ccc(-c2c(O)c3ccccc3oc2=O)cc1`, the Activity is 16.7% in the assay on Trypanosoma cruzi and 6.5 equiv in assay [1]. Moreover, the inhibition in assay [2] is 34.6%.

For orientation: inhibition means the percentage by which the read-out fell short of the control.
